Reference: PMC5164959 (Biochemical pharmacology, 2016)
Read-outs that look alike come from different tables or passages of the source.

Legend:
[1] = target: DGKβ (Rattus norvegicus, UniProt P49621); test: Kinase assay with HEK 293T cell homogenate over-expressing DGKβ; assay type: biochemical; conditions: 20 μM inhibitor, dioleoyl DAG liposomes
Method in brief: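 Reactions contained 5 μg homogenate, 2 mM liposomes (10 mol% dioleoyl DAG, 40 mol% PS, 50 mol% PC), buffer B, 1 mM DTT, 1 mM CaCl2 and [γ32P]-ATP, 20 min at 30°C. Test compound was added from DMSO. Organic-phase 32P was counted and expressed as percent of DMSO control after subtracting the GFP-lysate background.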

[2] = test system: DGKγ; conditions: 30 μM R59022; cited from earlier work
[3] = target: 5-HT7 (Homo sapiens, UniProt P34969); test: Radioligand competition binding assay
5-HT7, sequence (P34969 whole entry, species assumed): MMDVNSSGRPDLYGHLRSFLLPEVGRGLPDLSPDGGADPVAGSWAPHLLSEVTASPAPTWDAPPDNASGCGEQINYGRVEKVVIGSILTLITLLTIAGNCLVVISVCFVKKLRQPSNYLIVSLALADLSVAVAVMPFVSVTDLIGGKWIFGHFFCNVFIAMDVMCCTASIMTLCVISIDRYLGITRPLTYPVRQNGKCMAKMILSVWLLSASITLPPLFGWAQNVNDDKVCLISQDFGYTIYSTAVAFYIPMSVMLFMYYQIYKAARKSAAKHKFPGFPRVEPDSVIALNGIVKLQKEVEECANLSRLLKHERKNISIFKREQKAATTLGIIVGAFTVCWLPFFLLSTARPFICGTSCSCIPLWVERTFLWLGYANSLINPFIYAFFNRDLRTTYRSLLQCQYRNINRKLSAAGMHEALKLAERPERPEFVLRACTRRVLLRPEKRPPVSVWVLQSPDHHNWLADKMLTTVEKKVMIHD
Method in brief: (§1)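 Run by the NIMH PDSP as radioligand competition binding assays. The primary screen used 10 μM test compound and reported mean percent inhibition of radioligand binding (n=4); above 50% counted as significant. At those receptors, IC50 values came from non-linear regression of competition binding isotherms and were converted to Ki with the Cheng-Prusoff equation.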

[4] = target: 5-HT2A (Homo sapiens, UniProt P28223); test: Radioligand competition binding assay
5-HT2A, sequence (P28223 whole entry, species assumed): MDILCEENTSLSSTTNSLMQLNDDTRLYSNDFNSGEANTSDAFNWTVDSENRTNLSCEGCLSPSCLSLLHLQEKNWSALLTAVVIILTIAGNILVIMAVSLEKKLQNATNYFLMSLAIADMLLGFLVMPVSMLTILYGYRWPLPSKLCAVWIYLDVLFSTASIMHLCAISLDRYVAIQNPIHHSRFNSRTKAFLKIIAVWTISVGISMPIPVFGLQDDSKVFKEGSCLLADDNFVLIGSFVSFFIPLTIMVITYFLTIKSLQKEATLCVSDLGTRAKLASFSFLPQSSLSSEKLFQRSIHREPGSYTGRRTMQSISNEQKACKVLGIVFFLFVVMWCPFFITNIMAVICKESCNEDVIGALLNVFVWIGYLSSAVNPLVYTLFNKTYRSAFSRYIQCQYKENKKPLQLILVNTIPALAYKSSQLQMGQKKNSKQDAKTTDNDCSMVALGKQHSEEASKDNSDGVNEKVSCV

[5] = test system: DGKε; conditions: cited from earlier work
[6] = target: 5-HT5A (Homo sapiens, UniProt P47898); test: Radioligand competition binding assay
5-HT5A, sequence (P47898 whole entry, species assumed): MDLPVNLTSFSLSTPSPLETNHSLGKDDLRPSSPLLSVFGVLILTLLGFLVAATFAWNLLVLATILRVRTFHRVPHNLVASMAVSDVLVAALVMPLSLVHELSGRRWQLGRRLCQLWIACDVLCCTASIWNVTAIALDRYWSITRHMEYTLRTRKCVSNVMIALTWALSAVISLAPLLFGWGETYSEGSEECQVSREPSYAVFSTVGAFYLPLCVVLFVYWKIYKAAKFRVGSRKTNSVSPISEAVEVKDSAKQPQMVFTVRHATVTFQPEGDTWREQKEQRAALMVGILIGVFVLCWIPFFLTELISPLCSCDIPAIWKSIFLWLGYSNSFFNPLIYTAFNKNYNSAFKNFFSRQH
Method in brief: as §1

[7] = target: DGKδ (Homo sapiens, UniProt Q16760); test: Kinase assay with HEK 293T cell homogenate over-expressing DGKδ; assay type: biochemical; conditions: 20 μM inhibitor, dioleoyl DAG liposomes
DGKδ, sequence (Q16760 1-1170 isoform Q16760-2): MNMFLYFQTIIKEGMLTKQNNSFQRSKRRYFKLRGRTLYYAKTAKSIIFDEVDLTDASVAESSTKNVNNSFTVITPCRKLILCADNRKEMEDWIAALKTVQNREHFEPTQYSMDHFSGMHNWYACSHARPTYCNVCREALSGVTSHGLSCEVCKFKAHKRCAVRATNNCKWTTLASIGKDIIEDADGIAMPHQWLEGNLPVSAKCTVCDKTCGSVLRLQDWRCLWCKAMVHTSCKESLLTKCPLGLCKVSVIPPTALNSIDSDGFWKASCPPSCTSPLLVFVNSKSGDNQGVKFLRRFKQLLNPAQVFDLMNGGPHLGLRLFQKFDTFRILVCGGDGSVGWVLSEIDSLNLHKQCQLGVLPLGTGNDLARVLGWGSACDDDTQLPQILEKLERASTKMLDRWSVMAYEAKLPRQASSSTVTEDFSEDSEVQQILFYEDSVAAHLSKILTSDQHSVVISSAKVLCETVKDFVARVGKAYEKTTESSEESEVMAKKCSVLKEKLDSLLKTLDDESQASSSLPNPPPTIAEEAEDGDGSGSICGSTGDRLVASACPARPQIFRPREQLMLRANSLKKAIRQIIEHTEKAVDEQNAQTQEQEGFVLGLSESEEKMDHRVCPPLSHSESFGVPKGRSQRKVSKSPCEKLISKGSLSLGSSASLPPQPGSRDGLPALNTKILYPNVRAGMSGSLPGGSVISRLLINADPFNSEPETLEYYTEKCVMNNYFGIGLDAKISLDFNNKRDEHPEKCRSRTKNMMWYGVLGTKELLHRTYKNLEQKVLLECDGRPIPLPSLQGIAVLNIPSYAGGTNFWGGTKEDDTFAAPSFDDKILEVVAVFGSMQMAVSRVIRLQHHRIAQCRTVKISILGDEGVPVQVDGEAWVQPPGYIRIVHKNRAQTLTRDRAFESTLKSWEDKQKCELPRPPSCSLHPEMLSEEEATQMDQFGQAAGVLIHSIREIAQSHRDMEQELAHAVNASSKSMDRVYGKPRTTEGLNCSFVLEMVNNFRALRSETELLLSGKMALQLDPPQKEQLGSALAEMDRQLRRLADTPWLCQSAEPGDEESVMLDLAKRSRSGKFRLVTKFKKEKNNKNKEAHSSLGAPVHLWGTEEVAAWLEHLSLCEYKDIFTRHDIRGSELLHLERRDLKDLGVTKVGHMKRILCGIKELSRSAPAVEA
Method in brief: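 Reactions without CaCl2 contained 5 μg homogenate, 2 mM liposomes (10 mol% dioleoyl DAG, 40 mol% PS, 50 mol% PC), buffer B, 1 mM DTT and [γ32P]-ATP, 20 min at 30°C. Test compound was added from DMSO. Extracted 32P-lipid was counted, GFP-lysate normalized, and expressed as percent of DMSO control.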

[8] = target: DGKα (Rattus norvegicus, UniProt P51556); test: Kinase assay with purified DGKα and PC:DAG:PS liposomes; assay type: biochemical; conditions: for Vmax (ATP): ATP-dependent activity; for Vmax (DAG): DAG-dependent activity; for Decrease of Vmax of purified DGKα: 0.5 mol% drug
DGKα, sequence (P51556 whole entry): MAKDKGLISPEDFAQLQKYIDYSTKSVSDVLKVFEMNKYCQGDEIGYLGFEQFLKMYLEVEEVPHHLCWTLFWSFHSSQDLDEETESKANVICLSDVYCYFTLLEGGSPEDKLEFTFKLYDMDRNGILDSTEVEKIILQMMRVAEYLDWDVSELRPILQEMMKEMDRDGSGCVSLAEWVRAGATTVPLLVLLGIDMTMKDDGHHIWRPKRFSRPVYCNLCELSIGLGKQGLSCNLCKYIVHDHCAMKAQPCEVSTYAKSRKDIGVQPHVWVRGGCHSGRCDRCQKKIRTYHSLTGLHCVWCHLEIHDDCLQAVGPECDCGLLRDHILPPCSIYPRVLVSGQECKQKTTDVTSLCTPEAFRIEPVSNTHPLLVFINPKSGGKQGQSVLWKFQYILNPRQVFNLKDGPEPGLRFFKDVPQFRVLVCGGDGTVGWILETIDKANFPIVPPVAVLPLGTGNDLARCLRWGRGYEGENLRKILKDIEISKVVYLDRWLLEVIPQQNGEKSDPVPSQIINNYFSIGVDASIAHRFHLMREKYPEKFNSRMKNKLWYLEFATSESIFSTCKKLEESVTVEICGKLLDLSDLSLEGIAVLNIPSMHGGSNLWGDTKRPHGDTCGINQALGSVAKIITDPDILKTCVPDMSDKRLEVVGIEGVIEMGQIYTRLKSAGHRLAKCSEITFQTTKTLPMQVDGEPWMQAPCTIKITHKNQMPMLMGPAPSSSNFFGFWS
Method in brief: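 Rat FLAG-DGKα was expressed in HeLa cells by adenovirus (72 h) and purified on FLAG M2 beads. Reactions contained buffer B (MOPS pH 7.5), 1 mM CaCl2, 1 mM DTT and 4.75 mM PC:PS:DAG liposomes (5 mol% DAG), with test compound built into the liposomes at 0.5 or 2.0 mol% or added from DMSO. Reactions with [γ32P]-ATP ran 15 min at 25°C. Km and Vmax came from Michaelis-Menten non-linear regression.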

Cc1nc2sccn2c(=O)c1CCN1CCC(=C(c2ccccc2)c2ccc(F)cc2)CC1 [R59022]
Activity of DGKβ, percent of control [1]: not detectably inhibited
Inhibition of DGKγ [2]: did not inhibit
Percent Inhibition of Binding 5-HT7 ([3]; 10 μM test compound, n=4): 98.5%
Ki ([3]; read-out: Ki 5-HT7, Cheng-Prusoff from best-fit IC50): 14.2 nM
Percent Inhibition of Binding 5-HT2A ([4]; 10 μM test compound, n=4): 98.2%
Ki ([4]; read-out: Ki 5-HT2A, Cheng-Prusoff from best-fit IC50): 2.2 nM
Inhibition of DGKε [5]: reported to inhibit
Percent Inhibition of Binding 5-HT5A ([6]; 10 μM test compound, n=4): 92.0%
Ki ([6]; read-out: Ki 5-HT5A, Cheng-Prusoff from best-fit IC50): 18 nM
Activity of DGKδ, percent of control [7]: not detectably inhibited
Vmax (ATP) ([8]; 0.5 mol% drug in liposomes, 5 mol% DAG): 32 ± 1 nmol/min/mg
Vmax (DAG) ([8]; 0.5 mol% drug in liposomes, 1 mM ATP): 22 ± 1 nmol/min/mg
Decrease of Vmax of purified DGKα ([8]; in the context of ATP): 25%
Decrease of Vmax of purified DGKα ([8]; in the context of DAG): 40%
Vmax (ATP) ([8]; 2.0 mol% drug in liposomes, 5 mol% DAG): 20 ± 1 ^† nmol/min/mg
Vmax (DAG) ([8]; 2.0 mol% drug in liposomes, 1 mM ATP): 16 ± 1.5 nmol/min/mg
Km ([8]; read-out: Km^app (ATP), 0.5 mol% drug in liposomes, 5 mol% DAG): 50 ± 10 µM
Km ([8]; read-out: Km^app (ATP), 2.0 mol% drug in liposomes, 5 mol% DAG): 30 ± 10 µM
Km ([8]; read-out: Km^app (DAG), 0.5 mol% drug in liposomes, 1 mM ATP): 110 ± 20 µM
Km ([8]; read-out: Km^app (DAG), 2.0 mol% drug in liposomes, 1 mM ATP): 100 ± 20 µM
